Laboratory results: ChEMBL document CHEMBL1139834, “Synthesis and structure-activity relationships of new benzodioxinic lactones as potential anticancer drugs” (J Med Chem, 2007)

Columns and labels:
[1] = tested on: L1210; experiment: Cell cycle arrest in mouse L1210 cell line by accumulation at G2/M phase at 5 uM after 24 hrs; type: functional
Summary of the method: (§1)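 L1210 cells in RPMI 1640 with 2 mM L-glutamine, penicillin, streptomycin and 20% heat-inactivated horse serum, 5% CO2, 37 °C, exposed to several drug concentrations. Cells fixed in 70% ethanol, washed, stained 30 min at room temperature with propidium iodide plus RNAse in PBS, then flow cytometry. Read-out is percentage of cells in each cycle phase after 24 h exposure.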

[2] = tested on: SNB-75; experiment: Antitumor activity against human SNB75 cell line; type: functional; conditions: read-out: LC50 (the source's name)
Summary of the method: (§2)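 Human tumour cell lines from a selected panel. GI50 is the concentration giving 50% growth inhibition, averaged from at least two determinations. LC50 is the concentration killing 50% of cells in a […] assay.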

[3] = tested on: U-251; experiment: Antitumor activity against human U251 cell line; type: functional; summary of the method: as §2
[4] = tested on: HT-29; experiment: Cytotoxicity against human HT29 cell line; type: cell-based
Summary of the method: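 Cells grown at 37 °C under 5% CO2 in medium with 2 mM L-glutamine, penicillin, streptomycin and 20% heat-inactivated horse serum. Drug in DMSO (0.5% final) added to exponentially growing cells seeded at 0.8 × 10^5 cells/mL. Coulter counting in quadruplicate at 48 h (L1210) or 96 h (HT-29). IC50 from probit of % growth inhibition versus log dose; four independent runs in triplicate.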

[5] = tested on: L1210; experiment: Cell cycle arrest in mouse L1210 cell line by accumulation at 8N phase at 5 uM after 24 hrs; type: functional; summary of the method: as §1
[6] = tested on: CCRF-CEM; experiment: Antitumor activity against human CCRF-CEM cell line; type: functional
Summary of the method: (§3)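 Human tumour cell line panel. GI50 is the concentration giving 50% growth inhibition, averaged over at least two determinations. LC50 is the concentration killing 50% of cells in a […] assay.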

[7] = tested on: K562; experiment: Antitumor activity against human K562 cell line; type: functional; summary of the method: as §3
[8] = tested on: SR; experiment: Antitumor activity against human SR cell line; type: functional; summary of the method: as §2
[9] = tested on: NCI-H226; experiment: Antitumor activity against human NCI-H226 cell line; type: functional; summary of the method: as §3
[10] = tested on: NCI-H322M; experiment: Antitumor activity against human NCI-H322M cell line; type: functional; summary of the method: as §3
[11] = tested on: CAKI-1; experiment: Antitumor activity against human CAKI1 cell line; type: functional; summary of the method: as §3
[12] = tested on: SN12C; experiment: Antitumor activity against human SN12C cell line; type: functional; summary of the method: as §3
[13] = tested on: MDA-MB-231; experiment: Antitumor activity against human MDA-MB-231 cell line; type: functional; summary of the method: as §3
[14] = tested on: BT-549; experiment: Antitumor activity against human BT549 cell line; type: functional; summary of the method: as §3
[15] = tested on: T47D; experiment: Antitumor activity against human T47D cell line; type: functional; summary of the method: as §2
[16] = read-out: LC50 (the source's name)

Q: With `CCCCc1c2c(c(C)c3c1C(=O)OC3)Oc1ccccc1O2` as the compound, how does the Activity [1] read?
A: The Activity was 67%.

Q: What about the CC50 [2] of the same compound?
A: Its CC50 is 90 µM.

Q: And the GI50 [3]?
A: The GI50 was 525 nM.

Q: And the CC50 [3, 16]?
A: Its CC50 is 40 µM.

Q: And the IC50 [4]?
A: Its IC50 is 580 nM.

Q: And the Activity [5]?
A: The Activity was 67%.

Q: What about the GI50 [6] of the same compound?
A: The GI50 was 501 nM.

Q: And the CC50 [6, 16]?
A: Its CC50 is 100 µM.

Q: And the GI50 [7]?
A: Its GI50 is 380 nM.

Q: And the CC50 [7, 16]?
A: The CC50 was 100 µM.

Q: What about the GI50 [8] of the same compound?
A: Its GI50 is 132 nM.

Q: And the CC50 [8, 16]?
A: Its CC50 is 100 µM.

Q: And the GI50 [9]?
A: Its GI50 is 1860 nM.

Q: And the CC50 [9, 16]?
A: Its CC50 is 100 µM.

Q: What about the GI50 [10] of the same compound?
A: Its GI50 is 933 nM.

Q: And the CC50 [10, 16]?
A: The CC50 was 100 µM.

Q: And the GI50 [11]?
A: The GI50 was 26.3 µM.

Q: What about the CC50 [11, 16] of the same compound?
A: The CC50 was 100 µM.

Q: And the GI50 [12]?
A: Its GI50 is 1260 nM.

Q: And the CC50 [12, 16]?
A: Its CC50 is 100 µM.

Q: What about the GI50 [13] of the same compound?
A: Its GI50 is 2340 nM.

Q: And the CC50 [13, 16]?
A: Its CC50 is 100 µM.

Q: And the GI50 [14]?
A: Its GI50 is 21.4 µM.

Q: And the CC50 [14, 16]?
A: Its CC50 is 100 µM.

Q: And the GI50 [15]?
A: Its GI50 is 6.46 µM.

Q: And the CC50 [15, 16]?
A: The CC50 was 100 µM.
